# Screening data (PubChem)
# Sampled rows, rich in hits. Any-hit rate of the full collection: about 3.8%.
# KCNQ1 pot = human KCNQ1 channel potentiation or activation; P51787; CHO-K1 KCNQ1, thallium flux FluxOR fluorescence; active compounds read high; B-score at 10 µM; 310,000 compounds, 0.35% hits; AID 2648;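 active = fluorescence ratio B-score, a plate-corrected score, at least three library SD, with initial intensity B-score within 5 SD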
#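 assay system = CHO-K1 cells stably expressing KCNQ1 | medium = assay buffer, equal DMSO in all wells | timing = 37 °C overnight plating, 90-min dark dye load, 20-min compound pretreatment | measured by = kinetic FluxOR thallium fluorescence, 10-s 1-Hz baseline, 110-s post-stimulus read | measure = fluorescence change relative to baseline, converted to B score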
# KCNQ1 block = human KCNQ1 channel inhibition; P51787; CHO-K1 KCNQ1, FluxOR thallium flux fluorescence; active compounds read high; B-score at 10 µM; 310,000 compounds, 1.3% hits;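 active = compounds whose thallium flux B-score, printed positive for inhibition, exceeds three library SD while starting fluorescence stays within three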;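 also: channel opened by potassium depolarization with thallium stimulus after 20 min compound exposure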
# KCNK3 block = human KCNK3 channel inhibition, primary screen; CHO-KCNK3 thallium flux, FluxOR fluorescence; active compounds read low; B-score at 10 µM; 340,000 compounds, 0.84% hits; AID 602410;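 active = B-score under library mean minus 4 SD, starting fluorescence ratio at most library mean plus 5 SD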;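 also: more negative B-score means stronger inhibition of thallium flux through KCNK3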
# Target sequence (O14649 whole entry, looked up): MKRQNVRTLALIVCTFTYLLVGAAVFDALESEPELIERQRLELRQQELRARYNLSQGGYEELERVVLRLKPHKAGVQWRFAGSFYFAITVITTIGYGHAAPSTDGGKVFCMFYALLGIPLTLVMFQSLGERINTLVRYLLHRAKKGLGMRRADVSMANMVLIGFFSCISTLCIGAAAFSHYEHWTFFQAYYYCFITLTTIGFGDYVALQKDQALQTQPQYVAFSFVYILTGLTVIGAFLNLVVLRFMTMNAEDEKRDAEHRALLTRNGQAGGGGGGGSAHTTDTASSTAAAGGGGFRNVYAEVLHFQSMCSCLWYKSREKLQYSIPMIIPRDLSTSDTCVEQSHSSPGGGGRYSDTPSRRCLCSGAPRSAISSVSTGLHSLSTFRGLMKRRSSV
# hERG protect = shields human hERG channel from block by proarrhythmic agents; activation (rescue from dofetilide block), less the hit threshold, % at 10 µM; 310,000 compounds, 0.51% hits; Q12809; CHO-hERG, FluxOR thallium flux, dofetilide IC70 present;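 active = activation above the mean of controls blocked by dofetilide plus 5 SD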;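 also: thallium influx through hERG after potassium depolarization seen as dye fluorescence rise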
# KCNK9 block = human KCNK9 channel inhibition; Q9NPC2; HEK293 KCNK9, FluxOR thallium flux fluorescence; active compounds read low; B-score at 10 µM; 310,000 compounds, 1.2% hits;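 active = ratio B-score over 3 SD below the library mean, with starting fluorescence within 5 SD of its mean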;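 also: negative B-score means less thallium flux so channel inhibition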
# Kir21 block = Kir2.1 (mouse) channel inhibition; P35561; HEK293-Kir2.1, FluxOR thallium flux fluorescence; active compounds read low; B-score at 10 µM; 310,000 compounds, 0.85% hits;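 active = fluorescence ratio B-score at or below minus 3 SD of library scores, with starting-brightness B-score within 2 SD, cut at about -4.2 in these data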;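 also: channel flux triggered by added potassium and thallium sulfate stimulus; B-score of peak minus minimum fluorescence over baseline after thallium stimulus; more negative B-score means stronger Kir2.1 block with less thallium influx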
# Hits are given with their value; n = inactive; x = no result shown.
SMILES,KCNQ1 pot,KCNQ1 block,KCNK3 block,hERG protect,KCNK9 block,Kir21 block
COc1ccc(-c2csc(NC(=S)NC(=O)c3cccs3)n2)cc1OC,11,n,n,n,-7.9,n
Cc1ccc(Oc2ccc(OCC(=O)NC(CC(C)C)C(=O)O)cc2)cc1 (configuration not stated),n,n,n,4.9,n,n
COc1ccccc1CCNC(=O)COc1cccc2c1OC(C)(C)C2,n,n,n,n,n,-6.4
CCC1(c2ccc(Cl)cc2)NC(=S)N(c2ccc(C)cc2)N1 (configuration not stated),68,n,n,38,n,n
CCOC(=O)c1sc(NC(=O)c2cc(-c3ccccc3C)nc3ccccc23)c(C#N)c1C,n,10,n,n,n,n
COc1ccccc1OCC(O)Cn1c(=N)n(Cc2ccccc2)c2ccccc21 (configuration not stated),n,n,n,n,n,-4.6
Cc1cc(=S)nc(-c2ccccn2)[nH]1,n,n,n,n,n,n
Cc1c(C(=O)NCCn2ccc3ccccc32)cccc1[N+](=O)[O-],n,n,n,n,n,n
COc1ccccc1-c1c(C)oc2cc(OC(=O)c3ccco3)ccc2c1=O,n,n,n,n,n,-9.2
CCn1c(=O)c(C(=O)Nc2ccsc2C(=O)OC)c(O)c2ccccc21,n,n,x,n,n,n
Cc1noc(C)c1S(=O)(=O)Nc1cccc(C(F)(F)F)c1,n,6,n,n,n,n
Cc1ccc(/C=C/C(=O)c2ccccc(=O)c2O)cc1C,34,n,n,9.1,n,n
CCOC(=O)c1sc(NC(=O)Nc2ccccc2)cc1C,n,6,n,n,n,n
COc1ccc2ccccc2c1C1CC(=O)N2CN(Cc3ccco3)CSC2=C1C#N (configuration not stated),n,7,n,n,n,n
CCN1C(=NCCc2cccs2)N[C@@H](c2cccs2)C(C(=O)OC)=C1C,n,n,n,n,n,-6
CCN(CC)C(=O)Cn1cc(C(=O)C(=O)N2CCN(C)CC2)c2ccccc21,n,n,n,n,n,n
CNC(=O)c1c(NC(=O)c2nc3ccccc3s2)sc2c1CCC2,n,8,n,n,-7.81,n
CN(C)CCCNc1cc(C(C)(C)C)nc2c(-c3ccccc3)cnn12,n,n,n,n,n,-4.85
O=C(COC(=O)/C=C/c1ccccc1Cl)NC1CCCC1,x,x,n,x,x,x
O=C(O)c1ccc(CN2C(=O)c3cccc4c([N+](=O)[O-])ccc(c34)C2=O)cc1,n,10,n,n,n,n
CC1(C)Cc2cccc(OCC(=O)NCc3ccc(F)cc3)c2O1,x,x,n,x,x,x
O=S(=O)(N1CCOCC1)n1c(Cc2ccccc2)nc2ccccc21,n,n,n,n,n,-4.3
CCCCCn1c(N2CCN(c3cccc(Cl)c3)CC2)nc2c1c(=O)[nH]c(=O)n2C,n,n,n,n,-7.34,n
COC(=O)[C@H](Cc1ccccc1)NC(=O)O[C@H]1C(=O)c2ccc(OC)cc2O[C@@H]1c1ccc2c(c1)OCO2,n,n,x,n,n,n
CC12CCC(=O)N1C(C(=O)Nc1cc(Cl)ccc1N1CCOCC1)CS2 (configuration not stated),n,n,n,n,n,n
SMILES,KCNQ1 pot,KCNQ1 block,KCNK3 block,hERG protect,KCNK9 block,Kir21 block
CC1CCC(C#N)(N(C)C(=O)CSc2nnc(C3CC3)n2C2CC2)CC1 (configuration not stated),x,x,n,x,x,x
CC(C)CCNC(=S)Nc1ccc([N+](=O)[O-])cc1,n,n,n,n,n,-11
Cc1ccccc1NC(=O)COC(=O)c1c(-c2ccccc2)noc1C,x,x,n,x,x,x
CN1CCN(c2nc3c(c(=O)[nH]c(=O)n3C)n2Cc2ccc(Cl)cc2)CC1,n,n,n,n,n,n
Cc1cc[n+](-c2[nH]c(=O)sc2/C=N/N=C(\[O-])c2ccncc2)cc1,n,n,n,n,n,n
C[C@H](NC(=O)[C@H](Cc1ccccc1)NC(=O)c1cc2cc(Cl)ccc2n1C)C(=O)O,n,n,n,n,n,n
c1cncc(CSc2nnc(-c3cccnc3)n2Cc2ccco2)c1,n,n,x,n,n,n
CCCCCCSC1=C(C#N)C(c2ccccc2)CC(=O)N1 (configuration not stated),n,n,n,n,-7.2,n
Cc1ccccc1NC(=S)N1CCCN(Cc2ccc(F)cc2)C1,n,n,n,n,n,-4.5
Cc1cccc(C)c1OCc1cc(C(=O)N2CCCCCCC2)no1,n,n,n,n,n,n
Cc1cc(C)c(-c2csc(NC(=O)C3=NN(c4ccccc4)C(=O)CC3)n2)c(C)c1,n,n,n,n,n,n
CCC(CC)c1nc(C#N)c(NC(C)c2ccccc2)o1 (configuration not stated),n,n,n,n,n,-6.12
COc1ccc(NC(=O)CNS(=O)(=O)c2ccc(Cl)cc2)cc1,n,n,n,n,n,n
CC(NC(=O)NC1CCCCC1)C(c1cccs1)N1CCN(Cc2ccccc2)CC1 (configuration not stated),n,n,n,n,n,n
COc1ccc(CN(C)S(=O)(=O)c2ccc3c(c2)OCCO3)cc1,n,n,n,n,n,n
O=S(=O)(c1ccc(Br)s1)N1CCN(CCc2ccccc2)CC1,x,x,n,x,x,x
CCn1ncc(Cl)c1C(=O)NC(=S)Nc1c(C)cc(C)cc1[N+](=O)[O-],n,n,n,5.8,n,n
CCn1cc(CN2CCC(n3nccc3NC(=O)C(OC)c3ccccc3)CC2)cn1 (configuration not stated),n,n,n,n,n,n
Cc1ccc2c(c1)-c1ncc(C(=O)c3cc(Br)ccc3O)cc1CO2,n,8,x,n,-8.9,n
CN(Cc1ccccc1)C(=O)C1CCN(S(=O)(=O)c2cccc3nonc23)CC1,n,n,n,n,n,n
CC1CCCCN1C(=O)CSc1nnc(-c2cccs2)o1 (configuration not stated),n,n,n,n,n,n
CCCOc1ccc(S(=O)(=O)NCCN2CCOCC2)c2ccccc12,n,n,n,n,n,-4.4
COc1cc(CN2CCNC(=O)C2CC(=O)N2CCCO2)cc(OC)c1 (configuration not stated),n,n,n,n,n,n
NC1=NC2=C(CCCC2)C2(CCCCC2)S1,n,n,n,n,n,-6.7
C/C(=N\NC(=O)c1ccc(O)cc1)c1ccc2c(c1)Nc1ccccc1S2,n,6,n,n,n,n
S=c1nc(-c2ccc(Br)cc2)[nH]c2ccccc12,111,n,n,32,n,n
O=C(Nc1ccccc1N1CCOCC1)c1ccccc1NS(=O)(=O)c1ccc(F)cc1,n,n,n,n,n,n
CN(C)N1C(=O)c2c(Cl)c(Cl)c(Cl)c(Cl)c2C1=O,x,x,n,x,x,x
